# Assays:
# [1] = Hepatocytes metabolic stability; type: in vitro ADME; conditions: mouse; for half-life: hepatocytes
# Method in brief: (§1)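 Test compound was incubated with liver microsomes or hepatocytes of each species, and parent depletion was quantified by LC-MS/MS. From this, in vitro half-life and intrinsic clearance were derived, along with predicted metabolic clearance and hepatic extraction ratio.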
# CpPI(4)K = target: T1, CpPI(4)K (Cryptosporidium parvum, UniProt Q5CVD3); experiment: PI; type: biochemical, C. parvum
# T1 sequence (Q5CVD3 1-1114): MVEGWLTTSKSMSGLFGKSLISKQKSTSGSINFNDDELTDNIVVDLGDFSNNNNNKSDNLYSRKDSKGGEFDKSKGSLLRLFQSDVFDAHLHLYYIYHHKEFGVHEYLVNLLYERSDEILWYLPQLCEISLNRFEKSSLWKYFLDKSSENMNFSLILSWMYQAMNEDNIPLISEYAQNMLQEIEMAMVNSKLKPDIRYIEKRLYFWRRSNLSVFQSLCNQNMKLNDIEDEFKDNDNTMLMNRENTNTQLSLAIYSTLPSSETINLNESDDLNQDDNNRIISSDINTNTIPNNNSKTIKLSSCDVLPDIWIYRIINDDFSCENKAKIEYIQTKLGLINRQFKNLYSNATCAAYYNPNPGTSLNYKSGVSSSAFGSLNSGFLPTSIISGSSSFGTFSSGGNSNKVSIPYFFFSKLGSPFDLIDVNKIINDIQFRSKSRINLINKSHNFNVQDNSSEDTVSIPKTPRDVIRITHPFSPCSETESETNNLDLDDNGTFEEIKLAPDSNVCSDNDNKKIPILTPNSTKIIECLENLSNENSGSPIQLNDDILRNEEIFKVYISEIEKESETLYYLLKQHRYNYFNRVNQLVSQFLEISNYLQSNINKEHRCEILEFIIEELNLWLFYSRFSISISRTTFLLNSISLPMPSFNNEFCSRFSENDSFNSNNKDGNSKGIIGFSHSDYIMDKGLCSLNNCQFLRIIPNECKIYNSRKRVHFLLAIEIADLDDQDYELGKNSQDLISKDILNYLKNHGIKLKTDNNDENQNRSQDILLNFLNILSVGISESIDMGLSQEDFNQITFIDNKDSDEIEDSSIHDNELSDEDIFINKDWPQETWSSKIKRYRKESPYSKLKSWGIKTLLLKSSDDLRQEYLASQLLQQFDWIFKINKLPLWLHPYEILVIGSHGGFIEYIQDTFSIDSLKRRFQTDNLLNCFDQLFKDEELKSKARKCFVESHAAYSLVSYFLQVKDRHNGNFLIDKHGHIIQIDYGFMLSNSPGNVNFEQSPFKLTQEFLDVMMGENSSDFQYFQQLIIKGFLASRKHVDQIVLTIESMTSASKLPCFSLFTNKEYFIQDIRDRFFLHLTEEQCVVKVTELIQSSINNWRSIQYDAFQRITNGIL
# Method in brief: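 Enzyme was pre-incubated with compound for 5 min at room temperature. The reaction was started with substrate mix at twice final strength (PI, ATP, Tris-HCl pH 7.5, DTT, 0.05% Triton X-100, MnCl2) and run 50 min at room temperature. ADP was measured by ADP-Glo luminescence. IC50s came from in-plate duplicate 10-point 3-fold dilutions, with DMSO and reference-inhibitor controls. The C. parvum enzymes (wild type and mutants) were full-length proteins expressed from baculovirus in Sf21 cells.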
# [2] = Stability in intestinal S9 fraction; type: in vitro ADME; conditions: mouse
# Method in brief: (§2)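 Test compound added to intestinal S9 fraction of each species to start the reaction. Incubated in a shaking water bath at 37 °C, with samples taken at sequential timepoints. Samples quenched with ice-cold acetonitrile and analysed by LC-MS/MS. Half-life calculated from the rate of parent compound depletion.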
# [3] = Stability in intestinal S9 fraction; type: in vitro ADME; conditions: human
# Method in brief: as §2
# C. parvum = experiment: Mouse efficacy study; type: in vivo, C57BL/6 IFN-γ-knockout mice; conditions: oral 10 mg kg^−1, 5 days; nitazoxanide 100 mg kg^−1
# Plasma stability [4] = type: in vitro ADME; conditions: human
# Method in brief: (§3)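 Test compound was added to plasma and incubated at 37 °C in a shaking water bath, with samples taken at sequential timepoints. Samples were quenched with ice-cold acetonitrile and analysed by LC-MS/MS, and half-life was calculated from the depletion rate.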
# Plasma stability [5] = type: in vitro ADME; conditions: mouse
# Method in brief: as §3
# HsPI(4)K = HsPI(4)K (Homo sapiens, UniProt Q9UBF8); experiment: PI; type: biochemical; conditions: HsPI(4)K IC50, 3 μM ATP
# P-glycoprotein (MDR1) = experiment: MDCK MDR1 permeability and efflux; type: in vitro ADME; conditions: dog
# [6] = High-throughput equilibrium solubility; type: physicochemical; conditions: thermodynamic from solid
# Method in brief: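 Equilibrium solubility was measured by a miniaturized shake-flask method with HPLC quantification.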
# Cytotoxicity assay = type: cell-based, human; conditions: human, HepG2 cells (ATCC CRL-10741), HepG2 CC50, 96 h
# [7] = Systemic exposure in the mouse efficacy studies; type: in vivo; conditions: mouse efficacy study, 10 mg kg^−1 oral
# [8] = 2 weeks GLP dog toxicology study with toxicokinetics; type: in vivo; conditions: both, beagle, dog, plasma, po, 1000 mg/kg/day, EDI048 1000 mg/kg/day; for AUC(0-t): AUC0-8, dog
# [9] = In vivo pharmacokinetic analysis; conditions: male, Beagle, dog, plasma
# Method in brief: (§4)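 Animals were male C57BL/6 mice (8–10 weeks), Wistar rats (8–10 weeks) and beagle dogs (12–14 weeks). Each received oral and i.v. doses, with plasma sampling for PK parameters.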
# [10] = 2 weeks GLP rat toxicology study with toxicokinetics; type: in vivo; conditions: both, Wistar, plasma, po, 1000 mg/kg/day, EDI048 1000 mg/kg/day; for AUC(0-t): AUC0-8, rat
# Method in brief: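 Male and female Wistar rats were about 7–8 weeks old at receipt and 9–10 weeks old at the start of dosing. They were dosed for 2 weeks at 50, 250 and 1000 mg/kg/day, with toxicokinetic plasma sampling.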
# [11] = Hepatocytes metabolic stability; type: in vitro ADME; conditions: human
# Method in brief: as §1
# [12] = In vivo pharmacokinetic analysis; set-up: species or system mouse; conditions: male, C57BL/6, mouse, plasma
# Method in brief: as §4
# Chain of HsPI(4)K (Q9UBF8 523-816 limits assumed): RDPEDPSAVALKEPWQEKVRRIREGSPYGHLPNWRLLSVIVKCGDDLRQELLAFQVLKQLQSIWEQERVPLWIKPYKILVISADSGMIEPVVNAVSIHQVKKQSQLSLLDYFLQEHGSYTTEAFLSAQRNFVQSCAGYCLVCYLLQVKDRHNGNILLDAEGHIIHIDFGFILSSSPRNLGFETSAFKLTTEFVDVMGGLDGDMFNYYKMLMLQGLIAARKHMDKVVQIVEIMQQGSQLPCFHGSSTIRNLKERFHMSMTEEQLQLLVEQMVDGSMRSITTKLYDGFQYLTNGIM
SMILES,Hepatocytes ER [1],half-life [1],"IC50 (CpPI(4)K; CpPI(4)K IC50, 3 μM ATP)","IC50 (CpPI(4)K; CpPI(4)K IC50, running text)",half-life [2],half-life [3],efficacy in the mouse model (C. parvum),half-life (Plasma stability [4]),half-life (Plasma stability [5]),IC50 (HsPI(4)K),Papp A→B (P-glycoprotein (MDR1); MDCK-MDR1),Papp B→A (P-glycoprotein (MDR1); MDCK-MDR1),efflux ratio (P-glycoprotein (MDR1); MDCK-MDR1),solubility ([6]; FaSSIF),"solubility ([6]; pH 6.8, aqueous buffer)",CC50 at 96 h (Cytotoxicity assay),AUC(0-t) ([8]; day 1),AUC(0-t) ([8]; day 14),Cmax ([8]; day 14),Tmax ([8]; day 1),other results
"CCOC(=O)CN(C(=O)c1ccn2ncc(-c3ccc(C(=O)NC)cc3)c2c1)c1ccc(Cl)cc1 [Compound 1, ethyl N-(4-chlorophenyl)-N-(3-(4-(methylcarbamoyl)phenyl)pyrazolo[1,5-a]pyridine-5-carbonyl)glycinate]",74%,0.223 h,7 ± 2 nM,2 to 7 nM,2 h,2 h,highly efficacious,> 2 h,0.227 h,1140 ± 296 nM,7.89 ×10⁻⁶ cm/s,7.4 ×10⁻⁶ cm/s,0.94,86 µM,31 µM,14700 nM,,,,,
"CNC(=O)c1ccc(-c2cnn3ccc(C(=O)N(CC(=O)O)c4ccc(Cl)cc4)cc23)cc1 [Compound 2, N-(4-chlorophenyl)-N-(3-(4-(methylcarbamoyl)phenyl)pyrazolo[1,5-a]pyridine-5-carbonyl)glycine]",52%,0.597 h,2 nM,2 to 7 nM,> 4 h,,not efficacious in vivo,> 2 h,> 2 h,135 ± 33 nM,0.89 ×10⁻⁶ cm/s,1.65 ×10⁻⁶ cm/s,1.85,1000 µM,708 µM,> 100000 nM,,,,,
"CNC(=O)c1ccc(-c2cnn3ccc(C(=O)N(CCC(=O)OCC(=O)N(C)C)c4ccc(Cl)cc4)cc23)cc1 [Compound 3, 2-(dimethylamino)-2-oxoethyl 3-(N-(4-chlorophenyl)-3-(4-(methylcarbamoyl)phenyl)pyrazolo[1,5-a]pyridine-5-carboxamido)propanoate]",93%,< 0.0467 h,5 nM,,0.153 h,0.75 h,inactive in vitro and in vivo,,,1030 ± 485 nM,,,,355 µM,11 µM,38200 nM,,,,,AUC (time 0 to last timepoint) [7]: <LLOQ^f; Cmax [7]: <LLOQ^f
"COC(=O)c1cc(Cl)ccc1N(C)C(=O)c1ccn2ncc(-c3ccc(C(N)=O)cc3)c2c1 [Compound 5, methyl 2-(3-(4-carbamoylphenyl)-N-methylpyrazolo[1,5-a]pyridine-5-carboxamido)-5-chlorobenzoate]",91%,0.0667 h,5 ± 2 nM,,1 h,1.77 h,,> 2 h,> 2 h,203 ± 47 nM,2.55 ×10⁻⁶ cm/s,15.7 ×10⁻⁶ cm/s,6.15,147 µM,110 µM,> 100000 nM,,,,,
"CNC(=O)c1ccc(-c2cnn3ccc(C(=O)N(C)c4ccc(Cl)c(C(=O)O)c4)cc23)cc1 [Compound 6, 2-chloro-5-(N-methyl-3-(4-(methylcarbamoyl)phenyl)pyrazolo[1,5-a]pyridine-5-carboxamido)benzoic acid]",18%,> 2.92 h,31 ± 24 nM,,> 4 h,,,,,484 ± 119 nM,0.56 ×10⁻⁶ cm/s,,1.86,,,> 100000 nM,205 ng·h/mL,301 ng·h/mL,72.8 ng/mL,1.2 h,"Tmax ([8]; day 14): 1.15 h; AUC ([9]; iv, 0.1 mg/kg): 0.0319 µM·h; AUC ([9]; po, 0.3 mg/kg): 0.0047 µM·h; Cmax ([9]; po, 0.3 mg/kg): 2 nM; AUC(0-t) ([10]; day 1): 886 ng·h/mL; AUC(0-t) ([10]; day 14): 1430 ng·h/mL; Cmax ([10]; day 14): 242 ng/mL; Tmax ([10]; day 1): 1 h; Tmax ([10]; day 14): 3 h; Hepatocytes ER [11]: 33%; half-life ([11]; hepatocytes): > 2.92 h; AUC ([12]; iv, 1 mg/kg): 1.19 µM·h; AUC ([12]; po, 10 mg/kg): 0.092 µM·h; Cmax ([12]; po, 10 mg/kg): 33.4 nM; Papp B→A (P-glycoprotein (MDR1); MDCK-MDR1, Permeability B–A, MDCK MDR1, basolateral to apical): 1.04 ×10⁻⁶ cm/s; solubility ([6]; pH 6.8, aqueous buffer, Solubility pH 6.8, pH 6.8): > 1000 µM"
"COC(=O)c1cc(N(C)C(=O)c2ccn3ncc(-c4ccc(C(=O)O)cc4)c3c2)ccc1Cl [Compound 7, 4-(5-((4-chloro-3-(methoxycarbonyl)phenyl)(methyl)carbamoyl)pyrazolo[1,5-a]pyridin-3-yl)benzoic acid]",,,76 nM,,,,,,,11300 nM,,,,,,> 100000 nM,642 ng·h/mL,1180 ng·h/mL,224 ng/mL,1.6 h,Tmax ([8]; day 14): 2.2 h; AUC(0-t) ([10]; day 14): 0.221 ng·h/mL; Cmax ([10]; day 14): 0.046 ng/mL; Tmax ([10]; day 1): 3 h; Tmax ([10]; day 14): 1 h

# Source: article PMC11522000 (Nature Microbiology, 2024)
